Assay [1] deals with T1, Histone acetyltransferase p300 (Homo sapiens, UniProt Q09472). Kind of assay: Inhibition of GST-p300 HAT assessed as histone acetylation. The gist of the method: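 Recombinant histones H1, H2A, H2B, H3 and H4 were acetylated in vitro by the p300 HAT domain. Acetylated histones were detected by gel autoradiography, with Coomassie staining for total histone. IC50 was taken from densitometric dose–response curves, as the mean of at least three separate experiments.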

The target of assay [2] is T1, Histone acetyltransferase p300. Kind of assay: Inhibition of full length GST-p300 expressed in Sf9 cells assessed as histone acetylation.
Assay [3] has the same target. Kind of assay: Inhibition of GST-p300 HAT expressed in bacteria assessed as histone acetylation. The procedure, abridged: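 Recombinant histones H1, H2A, H2B, H3 and H4 were acetylated in vitro by the p300 HAT domain. Compounds were tested at 25–400 µM, or from 0.19 µM for one compound. Acetylated histones were detected by gel autoradiography, with Coomassie staining for total histone. IC50 was taken from densitometric dose–response curves, as the mean of at least three separate experiments.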

Assay [4] deals with HeLa. Kind of assay: Cytotoxicity in HeLa cells expressing H2B-EYFP above 20 uM. The class given is functional, cell-based. To be noted: Homo sapiens, in the assay text read “above 40 uM” for “above 20 uM”. The gist of the method: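 Cell toxicity in compound-treated H2B-EYFP HeLa cells was scored as decreased H2B-EYFP fluorescence.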
Assay [5] relates to HeLa. Kind of assay: Reduction of acetylation in HeLa cells expressing H2B-EYFP at 20 uM. The class given is functional, Homo sapiens. More on the design: scale not given: the % may be the effect or the level left. The gist of the method:
(§1)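 HeLa cells stably expressing H2B-EYFP were grown in 10% FCS-DMEM and treated with 20 or 40 µM compound or DMSO. Cells were then immunostained for acetyl-H3. Mean anti-acetyl-H3 fluorescence was normalized to H2B-EYFP fluorescence in the same cells and expressed as percent inhibition versus DMSO. Each of three independent experiments analyzed 150 cells; mean and standard error are reported.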

Assay [6] concerns HeLa. Put plainly: Reduction of acetylation in HeLa cells expressing H2B-EYFP at 40 uM. More on the design: scale not given: the % may be the effect or the level left. The format is functional, Homo sapiens. The gist of the method:
as §1

Assay [7] has as its target Histone acetyltransferase KAT2A (Homo sapiens) (UniProt Q92830). Kind of assay: Activity of GST-GCN5 assessed as HAT activity at 5 uM. The gist of the method: (§2)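 The same in vitro HAT assay was run with equal molar amounts of p300, PCAF and GCN5, each with a test compound at 5 or 21 µM. Acetylation was quantified by densitometry and expressed as percent variation from the DMSO-treated sample. Values are the mean of three independent experiments ± standard error.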

For assay [8], the target named is T1, Histone acetyltransferase p300. Put plainly: Activity of GST-p300 HAT assessed as HAT activity at 5 uM. The gist of the method: as §2
Assay [9] addresses Histone acetyltransferase KAT2A (Homo sapiens) (UniProt Q92830). Put plainly: Activity of GST-GCN5 assessed as HAT activity at 21 uM. The gist of the method:
as §2

The target in assay [10] is T1, Histone acetyltransferase p300. Kind of assay: Activity of GST-p300 HAT assessed as HAT activity at 21 uM. The gist of the method: as §2
Assay [11] has as its system HeLa. Kind of assay: Acetylation of H3 in HeLa cells expressing H2B-EYFP upto 200 uM. The note with it: Homo sapiens. The format is functional, cell-based. The procedure, abridged:
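H2B-EYFP HeLa cells in 10% FCS-DMEM were treated with various compound concentrations up to 200 µM, then immunostained with anti-acetyl-H3 antibodies. H2B-EYFP fluorescence served as an internal control for protein expression.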

Assay [12] deals with Histone acetyltransferase KAT2B (Homo sapiens) (UniProt Q92831). Put plainly: Activity of GST-PCAF assessed as HAT activity at 21 uM. The procedure, abridged:
as §2

The values that follow come from ChEMBL document CHEMBL1142987, “Cinnamoyl compounds as simple molecules that inhibit p300 histone acetyltransferase” (J Med Chem, 2007).

The source made the active and inactive calls. The calls are words filed in the database; no cut-off is given here.

T1 sequence (Q09472 whole entry, the tested form may be a part): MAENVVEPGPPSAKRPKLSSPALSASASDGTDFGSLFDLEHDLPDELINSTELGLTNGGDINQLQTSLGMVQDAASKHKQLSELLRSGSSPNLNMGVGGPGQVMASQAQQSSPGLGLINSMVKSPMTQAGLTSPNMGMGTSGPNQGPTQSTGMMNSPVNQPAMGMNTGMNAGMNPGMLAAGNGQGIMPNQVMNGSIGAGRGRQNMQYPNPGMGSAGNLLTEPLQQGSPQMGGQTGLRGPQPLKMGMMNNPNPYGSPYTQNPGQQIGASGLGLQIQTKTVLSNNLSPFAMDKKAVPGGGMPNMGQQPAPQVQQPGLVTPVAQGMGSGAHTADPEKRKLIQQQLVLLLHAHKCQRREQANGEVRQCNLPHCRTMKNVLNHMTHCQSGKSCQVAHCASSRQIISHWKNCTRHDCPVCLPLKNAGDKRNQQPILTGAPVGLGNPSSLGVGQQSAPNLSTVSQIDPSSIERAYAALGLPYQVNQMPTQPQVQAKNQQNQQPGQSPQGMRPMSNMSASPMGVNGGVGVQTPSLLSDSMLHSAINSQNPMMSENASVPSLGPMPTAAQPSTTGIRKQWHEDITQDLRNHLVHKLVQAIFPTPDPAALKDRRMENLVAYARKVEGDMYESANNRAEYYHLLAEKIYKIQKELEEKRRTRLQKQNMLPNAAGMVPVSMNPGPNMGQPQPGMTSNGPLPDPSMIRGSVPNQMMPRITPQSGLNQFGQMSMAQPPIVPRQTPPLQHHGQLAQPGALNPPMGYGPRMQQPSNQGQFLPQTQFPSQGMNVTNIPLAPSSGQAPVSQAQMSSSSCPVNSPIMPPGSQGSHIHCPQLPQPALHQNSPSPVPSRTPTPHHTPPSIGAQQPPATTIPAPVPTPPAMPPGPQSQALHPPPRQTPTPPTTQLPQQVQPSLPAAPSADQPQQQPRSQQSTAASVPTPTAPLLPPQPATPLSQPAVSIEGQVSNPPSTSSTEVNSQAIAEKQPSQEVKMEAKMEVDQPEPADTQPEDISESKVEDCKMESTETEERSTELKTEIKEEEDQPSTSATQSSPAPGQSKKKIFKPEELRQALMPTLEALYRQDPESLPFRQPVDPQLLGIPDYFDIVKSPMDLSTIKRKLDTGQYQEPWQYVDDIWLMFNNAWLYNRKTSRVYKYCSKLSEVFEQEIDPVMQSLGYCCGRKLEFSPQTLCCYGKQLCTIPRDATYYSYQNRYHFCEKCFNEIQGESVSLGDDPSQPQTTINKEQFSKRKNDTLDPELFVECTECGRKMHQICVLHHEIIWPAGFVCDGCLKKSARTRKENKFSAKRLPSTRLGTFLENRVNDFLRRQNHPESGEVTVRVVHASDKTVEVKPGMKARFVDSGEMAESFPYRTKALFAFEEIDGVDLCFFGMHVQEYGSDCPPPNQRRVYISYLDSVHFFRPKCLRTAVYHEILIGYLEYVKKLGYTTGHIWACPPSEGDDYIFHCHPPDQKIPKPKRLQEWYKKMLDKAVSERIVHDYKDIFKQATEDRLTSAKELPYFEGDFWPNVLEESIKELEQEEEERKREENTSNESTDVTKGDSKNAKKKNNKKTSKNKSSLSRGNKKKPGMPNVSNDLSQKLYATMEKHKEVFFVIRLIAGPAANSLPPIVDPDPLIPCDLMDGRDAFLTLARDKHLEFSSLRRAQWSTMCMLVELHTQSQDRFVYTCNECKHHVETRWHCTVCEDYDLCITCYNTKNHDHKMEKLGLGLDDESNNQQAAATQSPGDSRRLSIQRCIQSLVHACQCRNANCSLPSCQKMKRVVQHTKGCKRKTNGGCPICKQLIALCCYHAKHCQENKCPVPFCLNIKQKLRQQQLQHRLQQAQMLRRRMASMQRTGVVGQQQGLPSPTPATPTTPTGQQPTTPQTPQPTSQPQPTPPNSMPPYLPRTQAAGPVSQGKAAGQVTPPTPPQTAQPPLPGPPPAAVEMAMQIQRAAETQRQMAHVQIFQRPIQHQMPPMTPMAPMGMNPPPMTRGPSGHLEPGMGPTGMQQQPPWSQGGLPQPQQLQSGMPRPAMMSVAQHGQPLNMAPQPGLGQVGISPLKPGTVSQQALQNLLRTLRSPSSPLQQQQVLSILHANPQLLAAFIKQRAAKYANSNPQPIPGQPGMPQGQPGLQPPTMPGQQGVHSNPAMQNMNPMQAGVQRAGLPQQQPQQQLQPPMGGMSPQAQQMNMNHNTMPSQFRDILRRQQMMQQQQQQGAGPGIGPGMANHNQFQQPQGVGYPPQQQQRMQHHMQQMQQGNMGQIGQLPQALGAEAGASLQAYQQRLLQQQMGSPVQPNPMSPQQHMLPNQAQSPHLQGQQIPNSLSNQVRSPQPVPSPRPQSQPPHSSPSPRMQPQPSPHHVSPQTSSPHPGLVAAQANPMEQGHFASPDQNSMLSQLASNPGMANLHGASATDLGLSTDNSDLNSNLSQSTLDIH
Sequence of Histone acetyltransferase KAT2A (Homo sapiens) (Q92830 2-837 limits assumed): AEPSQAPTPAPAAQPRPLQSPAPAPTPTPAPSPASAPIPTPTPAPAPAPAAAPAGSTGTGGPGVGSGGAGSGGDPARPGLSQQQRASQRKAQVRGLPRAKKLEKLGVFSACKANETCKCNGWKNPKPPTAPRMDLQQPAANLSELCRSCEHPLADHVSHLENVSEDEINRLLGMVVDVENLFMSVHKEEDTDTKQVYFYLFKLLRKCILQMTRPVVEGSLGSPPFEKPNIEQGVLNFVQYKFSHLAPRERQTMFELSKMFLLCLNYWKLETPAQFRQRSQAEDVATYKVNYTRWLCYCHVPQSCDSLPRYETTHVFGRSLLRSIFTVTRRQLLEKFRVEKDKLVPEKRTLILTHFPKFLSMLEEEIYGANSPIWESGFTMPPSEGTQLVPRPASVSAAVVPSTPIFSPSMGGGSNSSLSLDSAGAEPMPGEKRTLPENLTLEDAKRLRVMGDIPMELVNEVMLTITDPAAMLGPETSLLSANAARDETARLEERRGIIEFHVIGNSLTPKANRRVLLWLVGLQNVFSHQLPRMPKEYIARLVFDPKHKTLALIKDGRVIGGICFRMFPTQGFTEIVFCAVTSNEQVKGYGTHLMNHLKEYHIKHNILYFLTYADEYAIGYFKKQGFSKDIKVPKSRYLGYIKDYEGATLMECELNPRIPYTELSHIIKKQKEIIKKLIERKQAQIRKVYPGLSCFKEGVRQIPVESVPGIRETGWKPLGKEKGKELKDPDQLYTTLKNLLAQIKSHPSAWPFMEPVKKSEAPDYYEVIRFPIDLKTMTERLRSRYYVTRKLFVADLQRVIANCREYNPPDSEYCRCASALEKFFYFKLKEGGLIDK
Sequence of Histone acetyltransferase KAT2B (Homo sapiens) (Q92831 whole entry, looked up): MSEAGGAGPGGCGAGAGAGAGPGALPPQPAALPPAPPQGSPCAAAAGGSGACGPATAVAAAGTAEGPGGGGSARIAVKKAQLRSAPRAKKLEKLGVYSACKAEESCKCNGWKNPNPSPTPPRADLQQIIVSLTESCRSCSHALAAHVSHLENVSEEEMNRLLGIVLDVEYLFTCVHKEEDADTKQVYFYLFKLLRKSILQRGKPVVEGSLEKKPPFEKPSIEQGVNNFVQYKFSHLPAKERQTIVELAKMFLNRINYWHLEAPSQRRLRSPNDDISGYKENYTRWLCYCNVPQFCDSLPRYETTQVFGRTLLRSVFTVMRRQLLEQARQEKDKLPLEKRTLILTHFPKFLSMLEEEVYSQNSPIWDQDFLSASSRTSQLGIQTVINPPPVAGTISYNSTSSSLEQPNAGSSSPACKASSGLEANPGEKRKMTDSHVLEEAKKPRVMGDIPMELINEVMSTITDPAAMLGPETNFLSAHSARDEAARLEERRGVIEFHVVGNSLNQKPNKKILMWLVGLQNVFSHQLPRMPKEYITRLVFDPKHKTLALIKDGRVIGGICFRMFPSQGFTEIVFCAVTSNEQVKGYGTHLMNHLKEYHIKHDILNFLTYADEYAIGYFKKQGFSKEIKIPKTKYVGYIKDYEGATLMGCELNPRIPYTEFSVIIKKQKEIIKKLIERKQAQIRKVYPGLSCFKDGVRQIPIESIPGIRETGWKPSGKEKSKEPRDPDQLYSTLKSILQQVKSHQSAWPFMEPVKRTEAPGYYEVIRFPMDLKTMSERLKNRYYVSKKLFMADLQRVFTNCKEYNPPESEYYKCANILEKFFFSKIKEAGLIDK

Regarding `O=C(/C=C(O)/C=C/c1ccc(O)c(Br)c1)/C=C/c1ccc(O)c(Br)c1`, the IC50 (in general, the concentration that inhibits the measured activity by half) in assay [1] was 33 µM.
The same measure, in the same setting: next, `COc1cc(/C=C2\CCC/C(=C\c3ccc(O)c(OC)c3)C2=O)ccc1O` [CYCLOVALONE]: 111 µM.
Regarding `COc1cc(/C=C/C(=O)CC(=O)/C=C/c2ccc(O)c(OC)c2)ccc1O`, the outcome in assay [2] and in assay [3] was inactive.
Consider `O=C1/C(=C/c2ccc(O)c(Br)c2)CCC/C1=C\c1ccc(O)c(Br)c1`, for which the outcome with HeLa [4] was Active. Also, the Activity in the assay with HeLa [5] was 30%; with HeLa [6] it was more than 50%; in assay [7], 70%; in assay [8], 50%. For the same molecule, the IC50 in assay [1] is 5 µM.
For `O=C(/C=C(O)/C=C/c1ccc(O)c(C(=O)O)c1)/C=C/c1ccc(O)c(C(=O)O)c1`, the figures for the Activity in assay [9], in assay [10] and in [12] were 38%, 50% and 68%, respectively. The outcome in the assay with HeLa [11] was inactive. The IC50 in assay [1] came out at 21 µM.
As for `O=C(/C=C(O)/C=C/c1ccc(O)c(O)c1)/C=C/c1ccc(O)c(O)c1`, in [1], the IC50 was 46 µM.
Same read-out and setting: the result for `O=C1/C(=C/c2ccc(O)c(C(=O)O)c2)CCC/C1=C\c1ccc(O)c(C(=O)O)c1` reads 168 µM; that for `O=C1/C(=C/c2ccc(O)c(O)c2)CCC/C1=C\c1ccc(O)c(O)c1`, 233 µM.
